{"source": "ChEMBL document CHEMBL1157227", "about": "“Cytotoxic pregnane steroids from the formosan soft coral Stereonephthya crystalliana” (J Nat Prod, 2006)", "key": {"[1]": {"tested_on": "HT-29", "experiment": "Cytotoxicity against human HT29 cells", "assay_type": "functional", "conditions": "read-out: ED50 (the source's name)", "method_in_brief": "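HT-29 human colon adenocarcinoma cells from ATCC; in vitro cytotoxicity by a previously described procedure; result given as ED50 in µg/mL, with ED50 ≤ 4.0 µg/mL taken as significant for pure compounds.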"}, "[2]": {"tested_on": "P388", "experiment": "Cytotoxicity against mouse P388 cells", "assay_type": "functional, cell-based", "method_in_brief": "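P-388 mouse lymphocytic leukemia cells provided by an academic lab; in vitro cytotoxicity by a previously described procedure; result given as ED50 in µg/mL, with ED50 ≤ 4.0 µg/mL taken as significant for pure compounds.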"}}, "data": [{"smiles": "C=CC1CCC2C3CCC4CC(OC5OC(C)C(O)C(OC(C)=O)C5O)CCC4(C)C3CCC12C", "note": "(stereo not drawn)", "values": [{"measurement": "EC50", "setting": "[1]", "result": 6.2, "unit": "µg/mL"}, {"measurement": "IC50", "setting": "[2]", "result": 13.3, "unit": "µg/mL"}]}, {"smiles": "C=C[C@H]1CC[C@H]2[C@@H]3CC[C@H]4C[C@@H](O)CC[C@]4(CO)[C@H]3CC[C@]12C", "note": "[STEREONSTEROID A]", "values": [{"measurement": "EC50", "setting": "[1]", "result": 7.5, "unit": "µg/mL"}, {"measurement": "IC50", "setting": "[2]", "result": 3.5, "unit": "µg/mL"}]}, {"smiles": "C=C[C@H]1CC[C@H]2[C@@H]3CC[C@H]4C[C@@H](OC(C)=O)CC[C@]4(C=O)[C@H]3CC[C@]12C", "note": "[STEREONSTEROID B]", "values": [{"measurement": "EC50", "setting": "[1]", "result": 1.7, "unit": "µg/mL"}, {"measurement": "IC50", "setting": "[2]", "result": 1.6, "unit": "µg/mL"}]}, {"smiles": "C=C[C@H]1CC[C@H]2[C@@H]3CC[C@H]4C[C@@H](O[C@@H]5O[C@@H](C)[C@@H](OC(C)=O)[C@@H](O)[C@@H]5O)CC[C@]4(CO)[C@H]3CC[C@]12C", "note": "[STEREONSTEROID C]", "values": [{"measurement": "EC50", "setting": "[1]", "result": 2.7, "unit": "µg/mL"}, {"measurement": "IC50", "setting": "[2]", "result": 3.1, "unit": "µg/mL"}]}, {"smiles": "C=C[C@H]1CC[C@H]2[C@@H]3CC[C@H]4C[C@@H](O[C@@H]5O[C@@H](C)[C@@H](OC(C)=O)[C@@H](O)[C@@H]5O)CC[C@]4(COC(C)=O)[C@H]3CC[C@]12C", "note": "[STEREONSTEROID D]", "values": [{"measurement": "EC50", "setting": "[1]", "result": 5.2, "unit": "µg/mL"}, {"measurement": "IC50", "setting": "[2]", "result": 4.9, "unit": "µg/mL"}]}, {"smiles": "C=C[C@H]1CC[C@H]2[C@@H]3CC[C@H]4C[C@@H](O[C@@H]5O[C@@H](C)[C@@H](OC(C)=O)[C@@H](O)[C@@H]5O)CC[C@]4(C=O)[C@H]3CC[C@]12C", "note": "[STEREONSTEROID E]", "values": [{"measurement": "EC50", "setting": "[1]", "result": 9.3, "unit": "µg/mL"}, {"measurement": "IC50", "setting": "[2]", "result": 3.8, "unit": "µg/mL"}]}, {"smiles": "C=C[C@H]1CC[C@H]2[C@@H]3CC[C@H]4C[C@@H](O[C@@H]5O[C@@H](C)[C@@H](OC(C)=O)[C@@H](O)[C@@H]5O)CC[C@]4(C)[C@H]3CC[C@]12C", "note": "[STEREONSTEROID F]", "values": [{"measurement": "EC50", "setting": "[1]", "result": 10.8, "unit": "µg/mL"}, {"measurement": "IC50", "setting": "[2]", "result": 9.4, "unit": "µg/mL"}]}, {"smiles": "C=C[C@H]1CC[C@H]2[C@@H]3CC=C4C[C@@H](O[C@@H]5O[C@@H](C)[C@@H](O)[C@@H](OC(C)=O)[C@@H]5O)CC[C@]4(C)[C@H]3CC[C@]12C", "note": "[STEREONSTEROID H]", "values": [{"measurement": "EC50", "setting": "[1]", "result": 5.3, "unit": "µg/mL"}, {"measurement": "IC50", "setting": "[2]", "result": 5.4, "unit": "µg/mL"}]}, {"smiles": "C=C[C@H]1CC[C@H]2[C@@H]3CC[C@H]4C[C@@H](O[C@@H]5OC[C@@H](O)[C@H](O)[C@H]5O)CC[C@]4(C)[C@H]3CC[C@]12C", "note": "[STEREONSTEROID I]", "values": [{"measurement": "EC50", "setting": "[1]", "result": 7.7, "unit": "µg/mL"}, {"measurement": "IC50", "setting": "[2]", "result": 5.9, "unit": "µg/mL"}]}]}
